Data from ChEMBL document CHEMBL3272224, “Synthesis and hypotensive activity of N-alkyl-N"-cyano-N'-pyridylguanidines” (J Med Chem, 1978).
Activity calls are given as the source filed them. No cut-off for these calls is given here.

How the values were obtained:
Rattus norvegicus [1] = assay: Toxicity in rat assessed as change in cardiac noradrenaline level at 1 mg/kg; type: organism-based, Heart; set-up: dose 1 mg/kg; settings: in vivo
In short: (§1)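 Rats were given single or repeated (5 days) administration, and cardiac noradrenaline levels were measured.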

Rattus norvegicus [2] = assay: Toxicity in rat assessed as change in cardiac noradrenaline level at 1 mg/kg for 5 days; type: organism-based, Heart; set-up: dose 1 mg/kg; settings: in vivo, 120 h; in short: as §1
Rattus norvegicus [3] = species: Rattus norvegicus; assay: Toxicity in rat assessed as effect on contraction of nictitating membranes by preganglionic stimulation; type: organism-based, Nictitating membrane; settings: in vivo
Rattus norvegicus [4] = assay: Hypotensive activity in po dosed spontaneously hypertensive Wistar-Okamoto rat assessed as dose required to cause 30 mmHg fall of blood pressure administered for 5 days; type: functional; settings: 120 h, read-out: MED
Rattus norvegicus [5] = assay: Hypotensive activity in spontaneously hypertensive Wistar-Okamoto rat assessed as maximum change in mean blood pressure at 2.5 mg/kg, po relative to control; type: functional
In short: (§2)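 Spontaneously hypertensive Wistar-Okamoto rats, five per dose, received compound orally, dissolved or suspended in 0.5% carboxymethylcellulose. Blood pressure was measured indirectly by tail cuff in restrained conscious rats before dosing and at 2, 4, 6, 8, 12 and 24 h. Maximum change was measured after a single administration and given as mean ± error.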

Rattus norvegicus [6] = assay: Hypotensive activity in spontaneously hypertensive Wistar-Okamoto rat assessed as maximum change in mean blood pressure at 0.5 mg/kg, po relative to control; type: functional; in short: as §2
Rattus norvegicus [7] = assay: Hypotensive activity in spontaneously hypertensive Wistar-Okamoto rat assessed as maximum change in mean blood pressure at 1 mg/kg, po relative to control; type: functional; in short: as §2
Rattus norvegicus [8] = assay: Hypotensive activity in spontaneously hypertensive Wistar-Okamoto rat assessed as time required for persistence of hypotensive effect at 2.5 mg/kg, po; type: functional
In short: (§3)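 SHR (Wistar-Okamoto), five per dose, were given an oral dose in 0.5% carboxymethylcellulose. Indirect cuff pressure in restrained conscious rats was read before dosing and at 2, 4, 6, 8, 12 and 24 h. Duration (h) was scored while pressure remained 15 mmHg or more below the initial reading.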

Rattus norvegicus [9] = assay: Hypotensive activity in spontaneously hypertensive Wistar-Okamoto rat assessed as time required for persistence of hypotensive effect at 0.5 mg/kg, po; type: functional; in short: as §3
Rattus norvegicus [10] = assay: Hypotensive activity in spontaneously hypertensive Wistar-Okamoto rat assessed as time required for persistence of hypotensive effect at 1 mg/kg, po; type: functional; in short: as §3
Canis familiaris [11] = assay: Hypotensive activity in conscious renal hypertensive dog assessed as maximum change in mean blood pressure at 0.25 mg/kg, po measured for 8 hrs relative to control; type: functional, Canis lupus familiaris
In short: (§4)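 Renal hypertensive dogs, conscious, dosed orally in soft gelatin capsules, three dogs per dose. Mean blood pressure was taken indirectly with an Arteriosonde, standing animals in a semi-insonorized room, just before dosing and then hourly for 8 h. Maximum change was measured after a single administration and given as mean ± error.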

Canis familiaris [12] = assay: Hypotensive activity in conscious renal hypertensive dog assessed as maximum change in mean blood pressure at 0.5 mg/kg, po measured for 8 hrs relative to control; type: functional, Canis lupus familiaris; in short: as §4
Canis familiaris [13] = assay: Hypotensive activity in conscious renal hypertensive dog assessed as maximum change in mean blood pressure at 1 mg/kg, po measured for 8 hrs relative to control; type: functional, Canis lupus familiaris; in short: as §4
Canis familiaris [14] = assay: Hypotensive activity in conscious renal hypertensive dog assessed as time required for persistence of hypotensive effect at 0.25 mg/kg, po measured for 8 hrs; type: functional, Canis lupus familiaris
In short: (§5)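 Conscious renal hypertensive dogs received single oral doses in soft gelatin capsules, three per dose. Indirect standing blood pressure was read before dosing and hourly to 8 h. Duration (h) was the time the pressure stayed 15 mmHg or more below the initial value, which was taken as persistence of the hypotensive effect.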

Canis familiaris [15] = assay: Hypotensive activity in conscious renal hypertensive dog assessed as time required for persistence of hypotensive effect at 0.5 mg/kg, po measured for 8 hrs; type: functional, Canis lupus familiaris; in short: as §5
Canis familiaris [16] = assay: Hypotensive activity in conscious renal hypertensive dog assessed as time required for persistence of hypotensive effect at 1 mg/kg, po measured for 8 hrs; type: functional, Canis lupus familiaris; in short: as §5
Felis catus = species: Felis catus; assay: Hypotensive activity in decerebrated cat; type: functional, organism-based
[17] = Toxicity in po dosed Sprague-Dawley rat assessed as mortality after 7 days; type: organism-based; settings: in vivo
Rattus norvegicus [18] = assay: Toxicity in rat assessed as change in cardiac noradrenaline level at 0.1 mg/kg; type: organism-based, Heart; set-up: dose 0.1 mg/kg; settings: in vivo; in short: as §1
Rattus norvegicus [19] = assay: Toxicity in rat assessed as change in cardiac noradrenaline level at 0.1 mg/kg for 5 days; type: organism-based, Heart; set-up: dose 0.1 mg/kg; settings: in vivo, 120 h; in short: as §1
[20] = Toxicity in po dosed mouse assessed as mortality after 7 days; settings: in vivo
Rattus norvegicus [21] = assay: Hypotensive activity in spontaneously hypertensive Wistar-Okamoto rat assessed as maximum change in mean blood pressure at 0.1 mg/kg, po relative to control; type: functional; in short: as §2
Rattus norvegicus [22] = assay: Hypotensive activity in spontaneously hypertensive Wistar-Okamoto rat assessed as maximum change in mean blood pressure at 0.25 mg/kg, po relative to control; type: functional; in short: as §2
Rattus norvegicus [23] = assay: Hypotensive activity in spontaneously hypertensive Wistar-Okamoto rat assessed as time required for persistence of hypotensive effect at 0.1 mg/kg, po; type: functional; in short: as §3
Rattus norvegicus [24] = assay: Hypotensive activity in spontaneously hypertensive Wistar-Okamoto rat assessed as time required for persistence of hypotensive effect at 0.25 mg/kg, po; type: functional; in short: as §3
Canis familiaris [25] = assay: Hypotensive activity in conscious renal hypertensive dog assessed as maximum change in mean blood pressure at 2 mg/kg, po measured for 8 hrs relative to control; type: functional, Canis lupus familiaris; in short: as §4
Canis familiaris [26] = assay: Hypotensive activity in conscious renal hypertensive dog assessed as time required for persistence of hypotensive effect at 2 mg/kg, po measured for 8 hrs; type: functional, Canis lupus familiaris; in short: as §5
Rattus norvegicus [27] = assay: Hypotensive activity in po dosed spontaneously hypertensive Wistar-Okamoto rat relative to hydralazine; type: functional

| SMILES | Activity (Rattus norvegicus [3]) | minimal effective dose (Rattus norvegicus [4]) | Activity (Rattus norvegicus [5]) | Activity (Rattus norvegicus [6]) | Activity (Rattus norvegicus [7]) | Time (Rattus norvegicus [8]) | Time (Rattus norvegicus [9]) | Time (Rattus norvegicus [10]) | Activity (Canis familiaris [12]) | Activity (Canis familiaris [13]) | Time (Canis familiaris [15]) | Time (Canis familiaris [16]) | Activity (Felis catus) | LD50 at 168 h [17] | LD50 at 168 h [20] | other results |
| --- | --- | --- | --- | --- | --- | --- | --- | --- | --- | --- | --- | --- | --- | --- | --- | --- |
| CC(N/C(=N\C#N)Nc1ccncc1)C(C)(C)C (configuration not stated) [PINACIDIL ANHYDROUS] | Non-toxic | 0.5 mg/kg | -79 mmHg | -34 mmHg | -68 mmHg | >12 h | 8 h | >12 h | -43 mmHg | -67 mmHg | 6 h | >8 h | Active |  |  | Activity (Rattus norvegicus [1]): Non-toxic; Activity (Rattus norvegicus [2]): Non-toxic; Activity (Canis familiaris [11]): -26 mmHg; Time (Canis familiaris [14]): 4 h |
| NNc1nncc2ccccc12 [HYDRALAZINE] |  |  | -64 mmHg |  | -36 mmHg | >8 h |  | 4 h | -21 mmHg | -42 mmHg | 2 h | 6 h |  | 107 mg/kg |  |  |
| CCC(C)(C)NC(=NC#N)Nc1cccnc1 | Non-toxic |  |  |  |  |  |  |  |  |  |  |  |  | 14 mg/kg | > 1000 mg/kg | Activity (Rattus norvegicus [18]): Non-toxic; Activity (Rattus norvegicus [19]): Non-toxic |
| CC(=O)N(/C(=N\C#N)Nc1cccnc1)C(C)(C)C.O | Non-toxic | 0.1 mg/kg |  | -86 mmHg |  |  | >8 h |  | -22 mmHg |  | 2 h |  | Active | 615 mg/kg | > 1000 mg/kg | Activity (Rattus norvegicus [21]): -30 mmHg; Activity (Rattus norvegicus [22]): -64 mmHg; Time (Rattus norvegicus [23]): 4 h; Time (Rattus norvegicus [24]): 4 h; Activity (Canis familiaris [25]): -75 mmHg; Time (Canis familiaris [26]): 8 h; fold change (FC) (Rattus norvegicus [27]): 2 |
